# Rows were chosen to be rich in hits. Some 1.2% of all compounds tested hit in one or more screens of this group.
# HKDC1 inhibitor – blocks human hexokinase HKDC1 activity; inhibition, % at 20 µM; 340,000 compounds, 0.16% hits; recombinant HKDC1, G6PDH/diaphorase resazurin coupled fluorescence; Q2TB90;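 active means inhibition above about 35% when tested at 20 µM, limit read from the data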;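 further: plate controls were DMSO wells with enzyme for no effect and DMSO wells lacking enzyme for full effect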
# Target sequence (Q2TB90 whole entry, looked up): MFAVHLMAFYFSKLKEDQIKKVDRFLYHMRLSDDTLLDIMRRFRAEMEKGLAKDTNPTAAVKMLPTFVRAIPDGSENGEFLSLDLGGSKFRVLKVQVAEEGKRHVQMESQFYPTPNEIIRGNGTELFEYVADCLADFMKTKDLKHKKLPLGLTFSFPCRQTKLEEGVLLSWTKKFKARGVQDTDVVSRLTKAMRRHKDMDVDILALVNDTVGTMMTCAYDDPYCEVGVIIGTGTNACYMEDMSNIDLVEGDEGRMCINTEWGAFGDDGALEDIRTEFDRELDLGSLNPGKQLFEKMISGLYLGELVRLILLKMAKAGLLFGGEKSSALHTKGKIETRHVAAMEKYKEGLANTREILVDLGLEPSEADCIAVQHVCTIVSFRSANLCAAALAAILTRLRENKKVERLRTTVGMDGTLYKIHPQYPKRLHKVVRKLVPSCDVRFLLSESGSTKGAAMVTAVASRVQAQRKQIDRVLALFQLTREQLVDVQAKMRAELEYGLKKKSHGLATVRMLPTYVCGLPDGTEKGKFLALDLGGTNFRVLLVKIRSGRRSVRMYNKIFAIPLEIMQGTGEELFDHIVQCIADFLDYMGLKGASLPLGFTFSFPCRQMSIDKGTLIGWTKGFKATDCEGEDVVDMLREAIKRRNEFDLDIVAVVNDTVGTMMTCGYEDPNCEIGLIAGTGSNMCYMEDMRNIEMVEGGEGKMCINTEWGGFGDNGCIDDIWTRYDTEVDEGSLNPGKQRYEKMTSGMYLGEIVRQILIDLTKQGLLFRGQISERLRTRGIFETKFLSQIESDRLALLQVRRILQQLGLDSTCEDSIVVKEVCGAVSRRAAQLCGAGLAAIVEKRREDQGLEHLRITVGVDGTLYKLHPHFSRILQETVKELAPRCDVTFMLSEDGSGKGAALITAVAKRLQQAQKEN
#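 Material – in-house recombinant HK5 (HKDC1) enzyme · Quantity – HKDC1 at 5 µg/mL · Buffer or medium – pH 8.0 Tris buffer with 10 mM MgCl2 · Reagent – glucose with 1 mM ATP · Dosing – single 20 µM dose · Times – reaction time 90 min, room temperature, protected from light · Technique – resorufin fluorescence at 613 nm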
# G6PDH counter – counter-screen for G6PDH assay hits: L. mesenteroides G6PDH inhibition | inhibition, % at 5 µM | Purified L. mesenteroides G6PDH, diaphorase/resazurin coupled fluorescence, 45 min | AID 1020 | 200,000 compounds, 0.12% hits; in the data active means inhibition above about 50%
# PfG6PD inh – PfG6PD (Plasmodium falciparum) enzyme inhibition; PfGluPho enzyme, NADPH resazurin-diaphorase fluorescence; inhibition, % at 20 µM; 350,000 compounds, 0.78% hits;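 active means inhibition reaching at least a set limit at 20 µM in the primary screen, cut at about 59% in these data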;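 further: 0% = DMSO wells with substrate and 100% = DMSO wells lacking glucose-6-phosphate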
# Tb hexokinase – blocks Trypanosoma brucei hexokinase 1 activity; 220,000 compounds, 0.11% hits; AID 1430; inhibition, % at 10 µM; recombinant TbHK1, G6PDH-coupled NADH A340;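 active means inhibition of 50% or more in the single-dose primary screen; inactive means inhibition below 50%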
# Diaphorase inh – inhibits diaphorase or chemically oxidizes, flagging diaphorase assay artifacts; diaphorase resazurin-to-resorufin fluorescence, NADH, 16 min; bacterial (C. kluyveri) enzyme, not human; inhibition, % at 20 µM; 190,000 compounds, 0.69% hits;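 active means primary screen inhibition at 20 µM above a set limit, cut at about 50% in these data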;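 further: plate controls were DMSO with full reaction for no effect and wells lacking NADH for full effect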
#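 System: Bacterial diaphorase enzyme (C. kluyveri) | Incubation: 16-min room-temperature incubation before reading | Benchmarks: No-NADH positive control and DMSO neutral control | Measured by: Resorufin fluorescence 544/590 nm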
# * hit, by the source's call; / = no result shown.
SMILES,HKDC1 inhibitor,G6PDH counter,PfG6PD inh,Tb hexokinase,Diaphorase inh
C/C(=N\NC(=O)c1cccc(Br)c1)c1cccnc1,-3,/,-7,/,/
CC(=O)C1C(c2ccc(O)cc2)NC(=O)NC1(O)C(F)(F)F (stereo not drawn),-2,/,-15,-8,/
Cc1ccc2c(c1)nnn2C1CCN(C(=O)NCc2ccccc2)CC1,3,11,8,-4,-17
CCC(C(=O)NC1CCCC1)N(C(=O)Cn1nnc(-c2ccc(C)o2)n1)c1cccc(OC)c1 (stereo not drawn),-3,/,-11,/,/
C#CCOCCOCCOCCNc1nc(N2CCN(C(=O)CCCCCCCCCCNC(=O)[C@@H](CCSC)n3cc(CCO)nn3)CC2)nc(N2CCN(C(=O)CCCCCCCCCCNC(=O)[C@H](CCCN=C(N)N)n3cc(C[C@@H](C)CC)nn3)CC2)n1,10,/,69*,/,/
O=C1C=C(NCCN2CCOCC2)C(=O)c2cnccc21,/,60*,/,-3,23
COc1ccc(-c2c(=O)n(OCc3ccccc3[N+](=O)[O-])c3ccccc3[n+]2[O-])c(OC)c1,-2,-2,1,-3,51*
CCCCOC(=O)c1sc2nc(N3CCOCC3)c3c(c2c1N)CC(C)(C)OC3,-7,/,-9,-26,/
Cc1cc(=O)[nH]c(Nc2cccc(C(F)(F)F)c2)n1,-2,5,5,17,-6
O=C(CCc1nc(-c2ccccc2)c(-c2ccccc2)o1)OCc1ccc(Cl)cc1,-4,2,4,-2,9
Cc1ccc[n+](CC(=O)c2ccc(NC(=O)c3ccccc3)cc2)c1,-9,-2,-10,-6,2
CSc1nnc(-c2ccco2)c(-c2ccco2)n1,15,27,51,-16,61*
CCC(C)n1c(C)cc(=O)n1C(C)CC (stereo not drawn),-4,/,9,/,/
COc1ccc(C(=O)Nc2ccc(OCC(F)(F)C(F)F)c(C(F)(F)F)c2)cc1OC,10,0,29,-1,29
O=C(Cn1c(C(=O)OCCO)cc2ccccc21)c1ccccc1,3,/,-4,/,/
COc1cc(C(=O)NCC(c2ccc(F)cc2)N2CCOCC2)ccc1OCc1ccccc1Cl (stereo not drawn),0,/,27,/,/
COc1ccc(NC(=O)CN(c2ccccc2)S(=O)(=O)N(C)C)cc1Cl,-4,-4,9,6,68*
O=C(O)c1ccc(/C=N/NC(=O)c2cc(-c3ccc4c5c(cccc35)CC4)n[nH]2)cc1,13,2,2,-6,68*
COc1cccc(/C=N/NC(=O)c2c(C)nc3ccc(Cl)cn23)c1O,-12,/,-18,/,/
O=C(NCc1ccccn1)C(=O)Nc1cc2c3c(c1)CC(=O)N3CCC2,-4,/,12,/,/
Cc1ccc(N2C(=O)N(CC(=O)Nc3ccc(C)c(C)c3[N+](=O)[O-])C(=O)C2C)cc1 (stereo not drawn),-3,-2,4,-2,13
Cc1ccc(NC(=O)CN(C)C(=O)c2ccc3[nH]c4c(c3c2)CC(C)CC4)cc1 (stereo not drawn),-1,/,18,/,/
CN(CC(=O)NCc1ccco1)CC(=O)Nc1c(Cl)cccc1Cl,-3,/,-2,/,/
Cc1cccc(N2CCc3c2nc2ccc(Br)cc2c3N)c1,8,7,37,5,78*
COc1ccc(CN(C)S(=O)(=O)c2nnc(NC(=O)c3ccccc3Br)s2)cc1,8,/,-4,/,/
SMILES,HKDC1 inhibitor,G6PDH counter,PfG6PD inh,Tb hexokinase,Diaphorase inh
NCCc1ccc(O)c(O)c1,-9,47,40,1,54*
O=C(/C=C/c1cccc(Cl)c1)c1ccc([N+](=O)[O-])o1,61*,/,97*,/,/
N#Cc1c(NCCCO)nc(NCc2ccccc2)c2c1CCN(Cc1ccccc1)C2,9,40,24,-16,56*
Nc1c(C(=O)NCc2ccco2)sc2nc3c(cc12)C(=O)CCC3,15,-41,19,-4,53*
COc1ccc(-n2sc3ccc(F)cc3c2=O)cc1,5,/,112*,/,/
Cc1ccccc1NCc1ccc(O)c2ncccc12,-15,26,14,4,92*
C#CCOCCOCCOCCNc1nc(N2CCN(C(=O)CCCCCCCCCCNC(=O)[C@H](CCCCN)n3cc(C)nn3)CC2)nc(N2CCN(C(=O)CCCCCCCCCCNC(=O)[C@H](CCCN=C(N)N)n3cc(C[C@@H](C)CC)nn3)CC2)n1,1,/,60*,/,/
Cc1ccc(NC(=O)c2ccc(S(=O)(=O)N3CCOCC3)cc2)cc1,-4,/,-10,/,/
COc1ccc2c(=O)c3c(=O)n(-c4ccc(C)cc4)c(-c4ccccc4)nc3oc2c1,/,/,/,-20,/
CC1CCCC(C)N1C(=O)CN1C(=O)NC2(CCOc3ccccc32)C1=O (stereo not drawn),-4,/,4,/,/
Cc1cccc(CSc2nc3c(c(-c4cccs4)c2C#N)CN(C)CC3)c1,-3,0,8,0,58*
O=C(CCNC(=O)c1ccc([N+](=O)[O-])cc1)Nc1cc(C(F)(F)F)ccc1N1CCOCC1,/,/,7,/,/
CCOc1ccccc1C(=S)NC1CCCCC1,-3,/,9,/,/
Cc1ccc2cc(C)c(Sc3nnnn3-c3ccccc3)nc2c1,-7,2,9,36,26
O=C(O)c1cccc(C(=O)O)n1,/,29,/,13,71*
O=C(Nc1ccc2nc(-c3ccccc3)[nH]c2c1)c1ccco1,3,-22,70*,-24,15
Oc1ccc(CNc2ccc(F)cc2)c2cccnc12,5,26,13,7,77*
O=C1NC(=S)S/C1=C\c1ccc(SCc2ccco2)o1,51*,13,26,38,81*
Cc1nnc(N=c2ssnc2Cl)o1,-88,/,116*,/,/
Nc1ccc(S(=O)(=O)Nc2nc(-c3ccccc3)cc(-c3ccccc3O)n2)cc1,/,/,-17,/,/
CC(C)(C)c1ccc(C(=O)N2CCCC2c2cccs2)cc1 (stereo not drawn),3,/,-10,/,/
COc1ccc(C(=O)NC(=S)NNC(=O)CNC(=O)C2CCCCC2)cc1,-4,0,-4,-2,59*
COc1ccc(-c2cc(-c3nnc(COC(=O)c4ccncc4)o3)c3ccccc3n2)cc1OC,8,-10,13,-17,11
O=C1CCCC(=O)N1c1ccc(F)cc1,-5,/,-2,/,/
S=C(NCc1ccccn1)Nc1cccc(Cl)c1,-5,-6,1,-1,11
SMILES,HKDC1 inhibitor,G6PDH counter,PfG6PD inh,Tb hexokinase,Diaphorase inh
O=C1C=CN(C2OC(CO)C(O)C2O)C(=O)C1 (stereo not drawn),/,/,-24,/,/
CC1=CC(=O)c2c(O)ccc(O)c2C1=O,/,58*,/,8,54*
COc1ccccc1/C=N/NC(=O)CO,-8,1,25,-9,8
COc1ccc(-c2csc(NC(=O)c3cc(=O)c4ccccc4o3)n2)cc1OC,12,-8,67*,-13,0
CC1=C(C#N)C(=O)NC(=O)/C1=C\c1ccc(-c2ccc(C)cc2[N+](=O)[O-])o1,3,14,27,-5,57*
Oc1ccccc1/C=N/Nc1ncc(Br)cn1,10,58*,-9,-4,14
CC1=CC(=O)C(C(C)C)=CC1=NC(=O)c1ccc(C)cc1,9,8,93*,4,37
